Measurements as given in publication PMC3057608 (Cancer research, 2011).
Read-outs that look alike come from different tables or passages of the source.

How the values were obtained:
[1] = tested on: HCC1937 cells; experiment: Neutral comet assay, BRCA1-null cells; format: cell-based
[2] = tested on: CAPAN1 cells; experiment: Neutral comet assay, BRCA2-null cells; format: cell-based
[3] = tested on: HCC1937 cells; experiment: Clonogenic assay, BRCA1-null cells; format: cell-based
[4] = tested on: CAPAN1 cells; experiment: Clonogenic assay, BRCA2-null cells; format: cell-based
[5] = target: T1, DNA-PKcs (Homo sapiens, UniProt P78527); experiment: ELISA of GNFRYLAPP/DNA-PKcs interaction; format: binding; details: pure DNA-PK, 1 μM ATP, sonicated DNA, 37°C 1 h, fluorescence read-out (Fig. 4B)
How it was run: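 Bait wells: streptavidin plates coated with 100 ng biotinylated linearized pSP72 or 10 ng biotinylated test peptide (or biotinylated scrambled control), or adsorption plates coated with 250 units pure DNA-PK. After blocking, prey is added for 1 h at 37°C with 1 μM ATP, sonicated DNA (50 ng/μL) and protease/phosphatase inhibitors. Non-biotinylated test or scrambled peptide serves as competitor. DNA-PKcs is read with fluorophore-conjugated antibodies and peptide with FITC-streptavidin (1:500) on a fluorescence plate reader.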

[6] = target: T1, DNA-PKcs; experiment: DNA-PKcs kinase assay; format: biochemical; details: for DNA-PKcs inhibition by truncated/mutant/phosphorylated peptide derivatives: alanine scanning and mutant peptides, DNA-PKcs kinase activity (Fig. 6A)
[7] = target: T1, DNA-PKcs; experiment: Protease protection assay; format: biochemical; details: 10 μM, trypsin 0.01% 8 min 37°C, immunoblot (Fig. 4H)
[8] = tested on: KS1767 cells; experiment: Nuclear focus formation after irradiation, DNA-PKcs +/+ cells; format: cell-based, human; details: 10 μM
How it was run: (§1)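 Peptides at 10 μM are added to growth medium 72 h before irradiation or mock-irradiation (137Cs, 333 cGy per minute). Cells are grown on coverslips and fixed 3 min in ice-cold acetone:methanol 1:1 at set times after irradiation. They are blocked 1 h at room temperature in 5% goat serum, with primary reagents in 1% BSA overnight at 4°C and secondary reagents 1 h at room temperature. Foci are imaged by inverted fluorescence microscopy.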

[9] = tested on: M059J cells; experiment: Nuclear focus formation after irradiation, DNA-PK -/- cells; format: cell-based; details: 10 μM, 1 h after 3 Gy, FITC-streptavidin (Fig. 5A left)
How it was run: as §1

[10] = tested on: Phosphorylated DNA-PKcs (T2609) in KS1767 cells; experiment: DNA-PKcs autophosphorylation; format: cell-based, human; details: KS1767, 10 μM, 30 minutes after 3 Gy (Fig. 5B)
How it was run: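 Peptides, penetratin-fused test or scrambled control at 10 μM, are added to standard growth medium of KS1767 Kaposi sarcoma cells 72 h before irradiation or mock-irradiation. Irradiation uses a 137Cs source at 333 cGy per minute.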

## COc1cc(C=O)c([N+](=O)[O-])cc1OC [DMNB, reference compound]
[1]
  residual double-strand breaks by neutral comet assay: increased residual double-strand breaks
[2]
  residual double-strand breaks by neutral comet assay: increased residual double-strand breaks
[3]
  radiosensitivity by clonogenic assay: increased radiosensitivity
[4]
  radiosensitivity by clonogenic assay: increased radiosensitivity

## GNFRYLAPP
[5]
  interaction with DNA-PKcs by ELISA: sufficient for attracting
[6]; Fig. 4C
  phosphorylation of the peptide itself by DNA-PKcs: not phosphorylated
[6]; conclusion from binding, kinase and protease protection data
  mode of DNA-PKcs inhibition: non-competitive inhibitor
[6]; pure DNA-PK, increasing molar ratios of peptide to substrate (Fig. 4C)
  effect on DNA-PKcs phosphorylation of its p53-derived consensus substrate: progressively inhibited
[7]
  effect on DNA-induced protection of DNA-PKcs from trypsin digestion: prevented the protection from trypsin digestion

## GNFRYLAPP-pen
[8]; KS1767 (DNA-PKcs +/+), 1 h after 3 Gy, FITC-streptavidin (Fig. 5A left)
  nuclear focus formation of biotinylated peptide: formed foci
[8]; KS1767, 3 Gy, majority of cells retaining foci as late as 12 hours (Fig. 5A right)
  resolution of peptide foci over time after irradiation: slow resolution
[9]
  nuclear focus formation of biotinylated peptide: did not form foci
[10]
  phosphorylated DNA-PKcs (T2609) signal after irradiation: no signal was detected
[1]; HCC1937 (BRCA1-null), 10 μM, 72 h pre-incubation, 3 and 6 hours after 6 Gy (Fig. 5C)
  residual double-strand breaks by neutral comet assay: increased residual double-strand breaks
[2]; CAPAN1 (BRCA2-null), 10 μM, 72 h pre-incubation, 3 and 6 hours after 6 Gy (Fig. 5C)
  residual double-strand breaks by neutral comet assay: increased residual double-strand breaks
[3]; HCC1937 (BRCA1-null), 10 μM, 72 h pre-incubation (Fig. 5D-E)
  radiosensitivity by clonogenic assay: increased radiosensitivity
[4]; CAPAN1 (BRCA2-null), 10 μM, 72 h pre-incubation (Fig. 5D-E)
  radiosensitivity by clonogenic assay: increased radiosensitivity

## GSFRYL
[6]
  DNA-PKcs inhibition by truncated/mutant/phosphorylated peptide derivatives: abolished

## GpSFRYL
[6]
  DNA-PKcs inhibition by truncated/mutant/phosphorylated peptide derivatives: reestablished DNA-PKcs inhibition

## RYPAGLPFL [scrambled peptide, reference compound]
[5]
  interaction with DNA-PKcs by ELISA: no detectable interaction
